Test results: ChEMBL document CHEMBL3108700, “Designing anti-inflammatory drugs from parasitic worms: a synthetic small molecule analogue of the Acanthocheilonema viteae product ES-62 prevents development of collagen-induced arthritis” (J Med Chem, 2013)
The source made the active and inactive calls.

Legend:
[1] = target: T1, TLR2/TLR6 (Mus musculus) (UniProt Q9QUN7+Q9EPW9); assay: Inhibition of TLR2/6 in BALB/c mouse BMDM assessed as downregulation of BLP-stimulated IL-6 level at 5 ug/ml preincubated for 18 hrs followed by BLP challenge measured after 24 hrs by ELISA relative to control; format: protein-complex assay
Summary of the method: (§1)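 BALB/c male bone marrow macrophages were differentiated 7 days with L929 supernatant (≥99% CD11b+/F4/80+). Cells were plated at 2 × 10^5/well in triplicate, rested overnight, and given compounds at 5 μg/mL for 18 h. They were then stimulated with 100 ng/mL S. minnesota LPS, 10 ng/mL Pam3CSK4 (BLP) or 0.01 μM CpG for 24 h. Supernatant IL-12p40 and IL-6 were measured by ELISA (sensitivity 16 pg/mL).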

[2] = target: T2, Toll-like receptor 9 (Mus musculus) (UniProt Q9EQU3); assay: Inhibition of TLR9-mediated NFkappaB p65 activation in CpG-stimulated BALB/c mouse BMDM at 5 ug/ml preincubated for 18 hrs followed by CpG challenge measured after 1 hr by TransAM ELISA
T2 sequence (whole entry): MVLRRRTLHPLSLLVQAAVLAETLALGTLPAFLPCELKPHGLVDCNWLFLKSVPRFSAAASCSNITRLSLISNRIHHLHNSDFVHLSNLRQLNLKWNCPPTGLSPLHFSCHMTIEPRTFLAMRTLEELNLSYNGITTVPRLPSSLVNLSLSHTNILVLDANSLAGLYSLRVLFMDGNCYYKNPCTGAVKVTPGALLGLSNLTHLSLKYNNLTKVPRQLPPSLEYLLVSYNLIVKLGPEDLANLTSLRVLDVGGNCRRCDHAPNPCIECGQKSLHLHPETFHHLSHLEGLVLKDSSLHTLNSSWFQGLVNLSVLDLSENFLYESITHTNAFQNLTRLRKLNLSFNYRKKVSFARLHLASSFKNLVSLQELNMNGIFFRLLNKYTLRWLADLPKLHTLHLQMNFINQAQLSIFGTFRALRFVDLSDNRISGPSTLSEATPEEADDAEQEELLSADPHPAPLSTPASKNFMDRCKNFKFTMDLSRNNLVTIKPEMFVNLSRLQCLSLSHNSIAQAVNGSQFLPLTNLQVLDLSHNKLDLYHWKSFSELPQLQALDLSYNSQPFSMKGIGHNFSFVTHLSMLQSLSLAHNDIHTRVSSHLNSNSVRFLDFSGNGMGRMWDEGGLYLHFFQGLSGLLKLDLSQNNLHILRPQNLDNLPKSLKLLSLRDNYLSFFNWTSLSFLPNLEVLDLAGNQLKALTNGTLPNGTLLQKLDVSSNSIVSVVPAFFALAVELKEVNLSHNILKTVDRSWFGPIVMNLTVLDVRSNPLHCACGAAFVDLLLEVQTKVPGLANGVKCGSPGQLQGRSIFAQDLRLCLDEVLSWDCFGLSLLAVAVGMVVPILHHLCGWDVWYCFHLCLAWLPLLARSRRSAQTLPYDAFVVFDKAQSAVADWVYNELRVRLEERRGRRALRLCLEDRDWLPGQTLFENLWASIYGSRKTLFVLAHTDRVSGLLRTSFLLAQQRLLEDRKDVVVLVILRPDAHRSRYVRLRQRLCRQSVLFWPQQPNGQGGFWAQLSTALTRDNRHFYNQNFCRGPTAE
Summary of the method: (§2)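 Bone marrow macrophages (4 × 10^6/well) had their medium changed after 24 h, were pretreated with compounds at 5 μg/mL for 18 h, then stimulated for 1 h with 100 ng/mL LPS, 10 ng/mL BLP or 1 μM CpG. Activated NFκB p65 in nuclear extracts was measured by TransAM ELISA in duplicate.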

[3] = target: T1, TLR2/TLR6 (Mus musculus); assay: Inhibition of TLR2/6 in BALB/c mouse BMDM assessed as downregulation of BLP-stimulated IL-12p40 level at 5 ug/ml preincubated for 18 hrs followed by BLP challenge measured after 24 hrs by ELISA relative to control; format: protein-complex assay; summary of the method: as §1
[4] = target: T2, Toll-like receptor 9 (Mus musculus); assay: Inhibition of TLR9 in BALB/c mouse BMDM assessed as downregulation of CpG-stimulated IL-12p40 level at 5 ug/ml preincubated for 18 hrs followed by CpG challenge measured after 24 hrs by ELISA relative to control; summary of the method: as §1
[5] = target: T3, Toll-like receptor 4 (Mus musculus) (UniProt Q9QUK6); assay: Inhibition of TLR4-mediated NFkappaB p65 activation in LPS-stimulated BALB/c mouse BMDM at 5 ug/ml preincubated for 18 hrs followed by LPS challenge measured after 1 hr by TransAM ELISA; summary of the method: as §2
T3 sequence (whole entry): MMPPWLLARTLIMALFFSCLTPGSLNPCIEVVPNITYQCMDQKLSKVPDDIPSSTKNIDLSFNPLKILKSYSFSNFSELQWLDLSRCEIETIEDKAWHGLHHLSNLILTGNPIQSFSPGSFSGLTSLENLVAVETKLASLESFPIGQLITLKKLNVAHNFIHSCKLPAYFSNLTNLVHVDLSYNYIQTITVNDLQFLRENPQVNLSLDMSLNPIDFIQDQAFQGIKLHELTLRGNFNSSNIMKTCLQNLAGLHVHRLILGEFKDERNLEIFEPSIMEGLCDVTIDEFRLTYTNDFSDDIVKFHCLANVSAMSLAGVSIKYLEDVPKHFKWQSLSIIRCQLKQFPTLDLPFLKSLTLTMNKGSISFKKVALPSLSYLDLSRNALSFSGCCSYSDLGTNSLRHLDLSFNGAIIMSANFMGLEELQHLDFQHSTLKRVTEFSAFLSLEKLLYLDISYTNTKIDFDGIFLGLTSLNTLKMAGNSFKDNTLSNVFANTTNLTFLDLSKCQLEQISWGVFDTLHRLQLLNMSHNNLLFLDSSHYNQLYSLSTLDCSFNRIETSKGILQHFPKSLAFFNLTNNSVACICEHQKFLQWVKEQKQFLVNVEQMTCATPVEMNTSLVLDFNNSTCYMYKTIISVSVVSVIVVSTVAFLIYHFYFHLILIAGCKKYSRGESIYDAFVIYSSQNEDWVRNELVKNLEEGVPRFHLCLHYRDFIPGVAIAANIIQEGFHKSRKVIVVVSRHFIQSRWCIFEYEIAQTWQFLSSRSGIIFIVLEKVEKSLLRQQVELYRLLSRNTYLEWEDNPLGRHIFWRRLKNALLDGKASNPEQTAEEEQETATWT

[6] = target: T3, Toll-like receptor 4 (Mus musculus); assay: Inhibition of TLR4 in BALB/c mouse BMDM assessed as downregulation of LPS-stimulated IL-12p40 level at 5 ug/ml preincubated for 18 hrs followed by LPS challenge measured after 24 hrs by ELISA relative to control; summary of the method: as §1
[7] = target: T1, TLR2/TLR6 (Mus musculus); assay: Inhibition of TLR2/6-mediated NFkappaB p65 activation in BLP-stimulated BALB/c mouse BMDM at 5 ug/ml preincubated for 18 hrs followed by BLP challenge measured after 1 hr by TransAM ELISA; format: protein-complex assay; summary of the method: as §2
[8] = target: T2, Toll-like receptor 9 (Mus musculus); assay: Inhibition of TLR9 in BALB/c mouse BMDM assessed as downregulation of CpG-stimulated IL-6 level at 5 ug/ml preincubated for 18 hrs followed by CpG challenge measured after 24 hrs by ELISA relative to control; summary of the method: as §1
[9] = target: T3, Toll-like receptor 4 (Mus musculus); assay: Inhibition of TLR4 in BALB/c mouse BMDM assessed as downregulation of LPS-stimulated IL-6 level at 5 ug/ml preincubated for 18 hrs followed by LPS challenge measured after 24 hrs by ELISA relative to control; summary of the method: as §1

SMILES	inhibition [1]	inhibition [2]	inhibition [3]	inhibition [4]	inhibition [5]	inhibition [6]	inhibition [7]	inhibition [8]	inhibition [9]
CN(C)CCS(=O)(=O)NCc1ccc([N+](=O)[O-])cc1	Active	inactive	Active	Active	inactive	inactive	inactive	Active	Active
CN(C)CCNCCS(=O)(=O)c1ccccc1	inactive	–	inactive	inactive	–	inactive	–	inactive	inactive
Cc1ccc(CS(=O)(=O)CCN(C)C)cc1	inactive	–	inactive	inactive	–	Active	–	inactive	Active
O=S(=O)(CCN1CCOCC1)Nc1ccc(F)cc1	inactive	–	inactive	inactive	–	Active	–	inactive	inactive
COc1cccc(C(=O)NCCCN(C)C)c1	inactive	–	inactive	inactive	–	Active	–	Active	inactive
C[N+]1(CCCS(=O)(=O)Cc2ccc(Br)cc2)CCOCC1	inactive	–	inactive	inactive	–	inactive	–	inactive	inactive
C[N+](C)(C)CCOP(=O)(O)Cc1ccc(Br)cc1	inactive	–	Active	inactive	–	Active	–	inactive	inactive
CN(C)CCN(C)CCS(=O)(=O)c1ccccc1	inactive	–	inactive	inactive	–	inactive	–	inactive	inactive
Cc1ccc(CS(=O)(=O)NCCN2CCCC2)cc1	inactive	–	inactive	inactive	–	inactive	–	inactive	inactive
C[N+](C)(C)CCS(=O)(=O)Cc1ccc(Br)cc1	inactive	–	inactive	inactive	–	inactive	–	inactive	inactive
CC[C@@H](C)NCCS(=O)(=O)c1ccccc1	inactive	–	inactive	inactive	–	inactive	–	inactive	inactive
CN(C)CCS(=O)(=O)NCc1ccc(F)cc1	inactive	–	inactive	Active	–	inactive	–	inactive	inactive
CN(C)CCNS(=O)(=O)Cc1ccc2ccccc2c1	inactive	–	inactive	inactive	–	inactive	–	inactive	inactive
